Assay results collected from several papers.
pEC50, pIC50, pKd, pKi: −log10 of the molar value.
NPSR1: Neuropeptide S receptor (NPSR1, Homo sapiens, UniProt Q6W5P4)
CHRM5: Muscarinic acetylcholine receptor M5 (CHRM5, Homo sapiens, UniProt P08912)
MC4R: Melanocortin receptor 4 (MC4R, Homo sapiens, UniProt P32245)
SLC6A2: Sodium-dependent noradrenaline transporter (SLC6A2, Homo sapiens, UniProt P23975)
NQO2: Ribosyldihydronicotinamide dehydrogenase [quinone] (NQO2, Homo sapiens, UniProt P16083)

N=c1c2c(ncn1-c1ccccc1)Oc1ccc3ccccc3c1C2c1ccccc1 (stereo not drawn)
pIC50 (NPSR1; calcium signal; antagonist): 6.16

CC[C@@H]1SC2(CCN(C)CC2)NC1=O
pEC50 (CHRM5; calcium signal; agonist): 5.97

N=c1c2c(ncn1CCc1ccccc1)Oc1ccc3ccccc3c1C2c1ccccc1 (stereo not drawn)
pIC50 (NPSR1; calcium signal; antagonist): 5.46

CC[C@H](C)[C@H](NC(=O)CN)C(=O)N[C@H](C(=O)N[C@@H](CC(N)=O)C(=O)N[C@H](C(=O)N[C@@H](CC(C)C)C(=O)N[C@@H](CCC(N)=O)C(=O)N[C@@H](CCCCN)C(=O)N[C@@H](Cc1ccc(O)cc1)C(=O)N[C@@H](Cc1ccc(O)cc1)C(=O)N[C@@H](CO)C(=O)N[C@@H](CCCNC(=N)N)C(=O)N[C@H](C(=O)N[C@@H](CCCNC(=N)N)C(=O)NCC(=O)NCC(=O)N[C@@H](CCCNC(=N)N)C(=O)N[C@H]1CSSC[C@@H](C(=O)N[C@@H](CO)C(=O)N[C@H](C(=O)N[C@@H](CCCNC(=N)N)C(=O)NCC(=O)N[C@@H](CCCNC(=N)N)C(=O)N[C@@H](CCCCN)C(=O)N[C@@H](CO)C(=O)N[C@@H](CO)C(=O)N[C@@H](CCCNC(=N)N)C(=O)N[C@@H](CCCNC(=N)N)C(=O)N[C@@H](CCCCN)C(=O)N[C@@H](CCCCN)C(N)=O)[C@@H](C)O)NC(=O)[C@H](CCCCN)NC(=O)CNC(=O)[C@H]([C@@H](C)CC)NC(=O)[C@H](CCC(N)=O)NC(=O)[C@H](CCC(=O)O)NC(=O)[C@H](CCC(=O)O)NC(=O)[C@H](CCCCN)NC(=O)[C@@H]2CCCN2C(=O)[C@H](CC(C)C)NC(=O)[C@H](CO)NC(=O)[C@H](CO)NC(=O)[C@H](CC(C)C)NC(=O)[C@H](C(C)C)NC(=O)[C@H](C)NC1=O)C(C)C)[C@@H](C)O)[C@@H](C)CC
pKi (MC4R; ligand displacement in cells): 6.25

COc1ccc(C2c3c(n(Cc4ccccc4)cnc3=N)Oc3ccc4ccccc4c32)cc1OC (stereo not drawn)
pIC50 (NPSR1; calcium signal; antagonist): < 4.52

CSSc1ccccc1C(=O)O
pKi (srtA (Staphylococcus aureus, UniProt Q2FV99); enzyme activity; inhibitor; fluorescence; pH 7.5): 3.44

CCCC[C@H](NC(=O)[C@H](CO)NC(=O)[C@H](Cc1ccc(O)cc1)NC(=O)[C@H](CO)NC(C)=O)C(=O)N[C@@H](CCC(=O)O)C(=O)N[C@@H](Cc1c[nH]cn1)C(=O)N[C@@H](C)C(=O)N[C@@H](CCCNC(=N)N)C(=O)N[C@@H](Cc1c[nH]c2ccccc12)C(=O)NCC(=O)N[C@@H](CCCCN)C(=O)N1CCC[C@H]1C(=O)N[C@H](C(=O)NCC(=O)N[C@@H](CCCCN)C(=O)N[C@@H](CCCCN)C(=O)N[C@@H](CCCNC(=N)N)C(N)=O)C(C)C
pEC50 (MC4R; cAMP; agonist): 6.59

CCOC(=O)[C@@]12C[C@@H]1[C@@H](n1ccc3c(NCCc4ccccc4)nc(C#Cc4ccccc4)nc31)[C@H](O)[C@@H]2O
pKi (SLC6A2; ligand displacement; radioligand): 5.55

COc1ccc(-c2nsc(NC(=O)[C@@H]3C[C@H]3C)c2C)cc1
pEC50 (Metabotropic glutamate receptor 3 (GRM3, Homo sapiens, UniProt Q14832); calcium signal; agonist): < 4.60

O[C@@H]1[C@H](O)[C@@H]2C[C@@H]2[C@H]1n1cnc2c(NCC(c3ccccc3)c3ccccc3)nc(C#Cc3ccccc3)nc21
pKi (SLC6A2; ligand displacement; radioligand): 5.24

O=C(O)Cc1ccccc1Nc1c(Cl)cccc1Cl
pKi (NQO2; enzyme activity; inhibitor; absorbance): < 3.00

COc1ccc(C2c3c(ncn(CCc4ccccc4)c3=N)Oc3ccc4ccccc4c32)cc1OC (stereo not drawn)
pIC50 (NPSR1; calcium signal; antagonist): < 4.52

Clc1ccc2c(c1)N(CCCN1CCN(CCCc3ccccc3)CC1)c1ccccc1S2
pKi (Trypanothione reductase (TPR, Trypanosoma cruzi, UniProt P28593); enzyme activity; inhibitor; absorbance): 6.48

CCOC(=O)c1ccc(-n2cnc3c(c2=N)C(c2cccc(OC)c2)c2c(ccc4ccccc24)O3)cc1 (stereo not drawn)
pIC50 (NPSR1; cAMP; antagonist; TR-FRET): 4.81

CCN(CC)CCCC(C)Nc1cnc(C(=O)Nc2ccc(Cl)c3cccnc23)cn1 (stereo not drawn)
pKi (CHRM5; cell-free assay; radioligand): 6.66

CC(C)C1=Cc2ccc3c(c2C(=O)C1=O)CCCC3(C)C
pKi (Cholinesterase (BCHE, Homo sapiens, UniProt P06276); enzyme activity; inhibitor): < 4.00

Nc1ncnc2c1ncn2[C@@H]1O[C@H](COP(=O)(O)OP(=O)(O)OP(=O)(O)OP(=O)(O)OP(=O)(O)OC[C@H]2O[C@@H](n3cnc4c(N)ncnc43)[C@H](O)[C@@H]2O)[C@@H](O)[C@H]1O
pKd (adk (Escherichia coli, UniProt P69441); binding; ITC): 6.45

N=c1c2c(ncn1Cc1ccccc1)Oc1ccc3ccccc3c1C2c1ccccc1 (stereo not drawn)
pIC50 (NPSR1; calcium signal; antagonist): < 4.52

CN1CCN(C2=Nc3cc(Cl)ccc3Nc3ccccc32)CC1
pKi (NQO2; enzyme activity; inhibitor): 3.13

Cc1cnc(-c2ccc(-c3ccc(NC(=O)Nc4c(F)cc(F)cc4F)cc3F)c3c2C(=O)NC3)[nH]1
pKd (Tyrosine-protein kinase Fgr (FGR, Homo sapiens, UniProt P09769); binding; competition with immobilised ligand): 7.08

NC(=O)N1c2ccccc2C=Cc2ccccc21
pKi (NQO2; enzyme activity; inhibitor; absorbance): < 3.30

COc1ccc(C2c3c(ncn(CCCc4ccccc4)c3=N)Oc3ccc4ccccc4c32)cc1OC (stereo not drawn)
pIC50 (NPSR1; cAMP; antagonist; TR-FRET): 4.61

Nc1ncnc2c1ncn2[C@@H]1O[C@H](COP(=O)(O)OP(=O)(O)OP(=O)(O)O)[C@@H](O)[C@H]1O
pKd (dnaA (Escherichia coli, UniProt P03004, V303M); binding): 7.10

Cc1cc(Nc2cc3ncccc3c(N[C@@H]3C[C@H]4CC[C@@H](C3)N4CCC#N)n2)n[nH]1
pKd (Dual specificity mitogen-activated protein kinase kinase 5 (MAP2K5, Homo sapiens, UniProt Q13163); binding; competition with immobilised ligand): 7.19
